# Measurements: ChEMBL document CHEMBL5705886, “GSK1070916, a potent Aurora B/C kinase inhibitor with broad antitumor activity in tissue culture cells and human tumor xenograft models” (Mol Cancer Ther, 2009)
# The source made the active and inactive calls. The calls are words filed in the database; no cut-off is given here.
# Key:
# [1] = test system: ML-2; test: Antiproliferative activity against human ML-2 cells assessed as inhibition of cell viability measured for 6 to 7 days by cell titer glo assay; type: functional, cell-based
# Summary of the method: (§1)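 Cells seeded in recommended growth medium, incubated overnight at 37°C in 5% CO2, then exposed to serial dilutions of inhibitor for 6–7 d. A parallel plate was read with CellTiter-Glo at compound addition as a T=0 value. The luminescent viability readout had no-cell background subtracted and was expressed as % of DMSO control.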
# [2] = Toxicity in SCID nude mouse xenografted with human HCT-116 cells assessed as drug tolerance at 25 to 100 mg/kg, ip administered once daily for 5 consecutive days with 2 days off scheduled for 3 cycles measured upto 60 days; type: organism-based; details: in vivo, 1440 h, dose 25-100 mg/kg, time < 60 day
# [3] = test system: CA46; test: Antiproliferative activity against human CA46 cells assessed as inhibition of cell viability measured for 6 to 7 days by cell titer glo assay; type: functional, cell-based
# Summary of the method: (§2)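 Tumor lines plated in recommended growth media, overnight at 37°C, 5% CO2, then given serial dilutions; a T=0 plate read with CellTiter-Glo at dosing. After 6–7 d of exposure, viability read by CellTiter-Glo luminescence. No-cell wells subtracted, data expressed as % of DMSO control.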
# [4] = Toxicity in SCID nude mouse xenografted with human HL-60 cells assessed as drug tolerance at 100 mg/kg, ip administered once daily for 5 consecutive days with 2 days off scheduled for 2 cycles measured upto 60 days; details: in vivo, 1440 h
# [5] = test system: HL-60; test: Antitumor activity in human HL-60 cells xenografted in SCID mouse assessed as median survival time at 25 mg/kg, ip administered once daily for 5 consecutive days with 2 days off scheduled for 2 cycles measured upto 120 days; type: functional; details: time <= 120 day
# [6] = Antiproliferative activity against human SKO-007 cells assessed as inhibition of cell viability measured for 6 to 7 days by cell titer glo assay; type: functional, cell-based
# Summary of the method: (§3)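 Cells seeded in recommended growth medium, held overnight at 37°C in 5% CO2, then exposed to serial dilutions of inhibitor for 6–7 d. A time-zero plate was read with CellTiter-Glo at dosing. Luminescent viability read at the end. No-cell wells subtracted as background, data expressed as percent of DMSO control.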
# [7] = test system: A549; test: Induction of mitotic alteration in human A549 cells formation of unorganized chromosomes at 12 to 330 nmol/L incubated for 24 hrs by immunofluorescent microscopy based analysis; type: functional, cell-based; details: dose lower […], dose upper 330.0 nmol/L
# [8] = test system: Rec1; test: Antiproliferative activity against human REC1 cells assessed as inhibition of cell viability measured for 6 to 7 days by cell titer glo assay; type: functional, cell-based; summary of the method: as §3
# [9] = test system: A549; test: Effect on cell cycle distribution in human A549 cells assessed as increase in >4N DNA content at 2 to 5000 nM incubated for 24 to 72 hrs by flow cytometry based analysis; type: functional; details: dose 2-5000 nM, time 24-72 hrs
# [10] = test system: ST486; test: Antiproliferative activity against human ST486 cells assessed as inhibition of cell viability measured for 6 to 7 days by cell titer glo assay; type: functional, cell-based; summary of the method: as §3
# [11] = test system: SUP-B15; test: Antiproliferative activity against human SUP-B15 cells assessed as inhibition of cell viability measured for 6 to 7 days by cell titer glo assay; type: functional, cell-based; summary of the method: as §3
# [12] = test system: MEG-01; test: Antiproliferative activity against human MEG-01 cells assessed as inhibition of cell viability measured for 6 to 7 days by cell titer glo assay; type: functional, cell-based; summary of the method: as §1
# [13] = test system: HH; test: Antiproliferative activity against human HH cells assessed as inhibition of cell viability measured for 6 to 7 days by cell titer glo assay; type: functional, cell-based; summary of the method: as §1
# [14] = test system: Pfeiffer; test: Antiproliferative activity against human Pfeiffer cells assessed as inhibition of cell viability measured for 6 to 7 days by cell titer glo assay; type: functional, cell-based; summary of the method: as §3
# [15] = test system: HN5; test: Antiproliferative activity against human HN5 cells assessed as inhibition of cell viability measured for 6 to 7 days by cell titer glo assay; type: functional, cell-based; summary of the method: as §1
# [16] = test system: DB; test: Antiproliferative activity against human DB cells assessed as inhibition of cell viability measured for 6 to 7 days by cell titer glo assay; type: functional, cell-based; summary of the method: as §2
# [17] = test system: SU-DHL-6; test: Antiproliferative activity against human SU-DHL-6 cells assessed as inhibition of cell viability measured for 6 to 7 days by cell titer glo assay; type: functional, cell-based; summary of the method: as §3
# [18] = test system: CMK; test: Antiproliferative activity against human CMK cells assessed as inhibition of cell viability measured for 6 to 7 days by cell titer glo assay; type: functional, cell-based; summary of the method: as §2
# [19] = test system: NCI-H460; test: Antitumor activity in human NCI-H460 cells xenografted in nude mouse assessed as reduction in tumor growth at 25 to 100 mg/kg, ip administered once daily for 5 consecutive days with 2 days off scheduled for 3 cycles measured upto 60 days; details: dose 25-100 mg/kg, time 60.0 day
# [20] = Antiproliferative activity against human TO 175.T cells assessed as inhibition of cell viability measured for 6 to 7 days by cell titer glo assay; type: functional, cell-based; summary of the method: as §3
# [21] = test system: COLO 205; test: Antitumor activity in human COLO 205 cells xenografted in nude mouse assessed as reduction in tumor growth at 25 to 100 mg/kg, ip administered once daily for 5 consecutive days with 2 days off scheduled for 2 cycles measured upto 60 days; details: dose 25-100 mg/kg, time 60.0 day
# [22] = Toxicity in SCID nude mouse xenografted with human MCF7 cells assessed as body weight loss at 50 to 100 mg/kg, ip administered once daily for 5 consecutive days with 2 days off scheduled for 3 cycles measured upto 60 days; type: organism-based; details: in vivo, 1440 h, dose 50-100 mg/kg, time < 60 day
# [23] = test system: Daudi; test: Antiproliferative activity against human Daudi cells assessed as inhibition of cell viability measured for 6 to 7 days by cell titer glo assay; type: functional, cell-based; summary of the method: as §2
# [24] = test system: Farage; test: Antiproliferative activity against human Farage cells assessed as inhibition of cell viability measured for 6 to 7 days by cell titer glo assay; type: functional, cell-based; summary of the method: as §2
# [25] = test system: HEL 92.1.7; test: Antiproliferative activity against human HEL 92.1.7 cells assessed as inhibition of cell viability measured for 6 to 7 days by cell titer glo assay; type: functional, cell-based; summary of the method: as §2
# [26] = Antiproliferative activity against human RCH-ACV cells assessed as inhibition of cell viability measured for 6 to 7 days by cell titer glo assay; type: functional, cell-based; summary of the method: as §3
# [27] = test system: MDA-MB-231; test: Antiproliferative activity against human MDA-MB-231 cells assessed as inhibition of cell viability measured for 6 to 7 days by cell titer glo assay; type: functional, cell-based; summary of the method: as §1
# [28] = test system: MV-4-11 (human); test: Antitumor activity in human MV-4-11 cells xenografted in NOD-SCID mouse assessed as median survival time at 20 mg/kg, ip administered once daily for 5 consecutive days with 2 days off scheduled for 3 cycles measured upto 120 days; details: time <= 120 day
# [29] = Antiproliferative activity against human EB1 cells assessed as inhibition of cell viability measured for 6 to 7 days by cell titer glo assay; type: functional, cell-based; summary of the method: as §2
# [30] = Antiproliferative activity against human HuNS1 cells assessed as inhibition of cell viability measured for 6 to 7 days by cell titer glo assay; type: functional, cell-based; summary of the method: as §1
# [31] = test system: RPMI-6666; test: Antiproliferative activity against human RPMI-6666 cells assessed as inhibition of cell viability measured for 6 to 7 days by cell titer glo assay; type: functional, cell-based; summary of the method: as §3
# [32] = test system: OCI-AML2; test: Antiproliferative activity against human OCI-AML2 cells assessed as inhibition of cell viability measured for 6 to 7 days by cell titer glo assay; type: functional, cell-based; summary of the method: as §3
compound,measurement,setting,value
CCn1cc(-c2ccnc3[nH]c(-c4cccc(CN(C)C)c4)cc23)c(-c2ccc(NC(=O)N(C)C)cc2)n1 [GSK-1070916],EC50,[1],5 nM
same,Activity,[2],Non-Toxic
same,EC50,[3],5 nM
same,Activity,[4],Toxic
same,MST,[5],57 days
same,EC50,[6],352 nM
same,Activity,[7],Active
same,EC50,[8],77 nM
same,Activity,[9],Active
same,EC50,[10],2 nM
same,EC50,[11],2 nM
same,EC50,[12],44 nM
same,EC50,[13],18 nM
same,EC50,[14],4 nM
same,EC50,[15],10 nM
same,EC50,[16],11 nM
same,EC50,[17],6 nM
same,EC50,[18],27 nM
same,Activity,[19],inactive
same,EC50,[20],54 nM
same,Activity,[21],inactive
same,Activity,[22],Toxic
same,EC50,[23],5 nM
same,EC50,[24],7 nM
same,EC50,[25],60 nM
same,EC50,[26],4 nM
same,EC50,[27],11 nM
same,MST,[28],103 days
same,EC50,[29],7 nM
same,EC50,[30],9 nM
same,EC50,[31],10 nM
same,EC50,[32],4 nM
